Assay results reported in ChEMBL document CHEMBL4251680, “Catecholic Isoquinolines from Portulaca oleracea and Their Anti-inflammatory and β2-Adrenergic Receptor Agonist Activity” (J Nat Prod, 2018).

How the values were obtained:
[1] = biological target: T1, Beta-2 adrenergic receptor (Homo sapiens, UniProt P07550); assay: Agonist activity at human beta2-AR expressed in CHOK1 cells co-expressing Galpha15 at 100 uM measured after 21 secs to 120 secs by Calcium-4 dye based FLIPR assay relative to 1 uM isoproterenol; assay type: functional, cell-based
How it was run: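 CHO-K1/Gα15 cells stably expressing β2-AR, grown in Ham's F12 with 10% FBS, hygromycin B and zeocin. Plated at 1.5 × 10^4 cells/well, 18 h, then loaded with FLIPR Calcium 4 dye for 1 h at 37 °C and 15 min at room temperature. Compounds from DMSO stocks diluted in HBSS/20 mM HEPES pH 7.4, added at 21 s. Read 120 s; stimulation ratio = (ΔRFU − background) relative to isoproterenol.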
Target sequence in this assay (P07550 whole entry, looked up): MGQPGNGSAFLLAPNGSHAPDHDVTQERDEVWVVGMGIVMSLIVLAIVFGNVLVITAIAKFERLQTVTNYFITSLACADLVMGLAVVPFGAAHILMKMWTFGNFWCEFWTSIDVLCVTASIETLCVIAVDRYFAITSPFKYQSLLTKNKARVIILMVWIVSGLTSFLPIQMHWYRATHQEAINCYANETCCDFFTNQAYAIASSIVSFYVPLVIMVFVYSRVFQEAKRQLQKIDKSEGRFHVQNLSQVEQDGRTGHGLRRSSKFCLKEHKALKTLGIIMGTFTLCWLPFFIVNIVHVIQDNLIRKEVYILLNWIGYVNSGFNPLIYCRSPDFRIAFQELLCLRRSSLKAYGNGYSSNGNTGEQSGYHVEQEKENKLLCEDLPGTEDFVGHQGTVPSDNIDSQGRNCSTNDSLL

[2] = biological target: T1, Beta-2 adrenergic receptor; assay: Agonist activity at human beta2-AR expressed in CHOK1 cells co-expressing Galpha15 measured after 21 secs to 120 secs by Calcium-4 dye based FLIPR assay; assay type: functional, cell-based
Target sequence in this assay (P07550 whole entry): as the sequence (P07550 whole entry, looked up) above

[3] = tested on: RAW264.7; assay: cells; conditions: Mus musculus, RAW264.7, 24 h

| Compound | Activity [1] [%] | EC50 [2] [µM] | EC50 [3] [µM] |
| --- | --- | --- | --- |
| C[C@@H]1NCCc2cc(O)c(O)cc21 | 35.5 | – | 58.7 |
| CC(C)C[C@H]1NCCc2cc(O)c(O)cc21 | 70.9 | – | 498 |
| CC1=NCCc2cc(O)c(O)cc21 | 37.7 | – | 209 |
| CCOC(=O)CC[C@@H]1NCCc2cc(O)c(O)cc21 | 42 | – | 36.3 |
| Oc1cc2c(cc1O)C(c1ccco1)=NCC2 | 91.8 | 5.1 | 18.1 |
| O=C(NO)c1ccc(O)c(O)c1 | – | – | 82.4 |
| NCCc1ccc(O)c(O)c1 [DOPAMINE] | 86.4 | – | 18 |
| O=C1c2cc(O)c(O)cc2CCn2cccc21 | -11.5 | – | 225 |
| O=C1CC[C@H]2c3cc(O)c(O)cc3CCN12 | 70.2 | – | 35.4 |
| NCCc1ccc(O)c(O)c1S(=O)(=O)O | 39.3 | – | 310 |

Continued by falling EC50 [3], values first:

| Activity [1] [%] | EC50 [2] [µM] | EC50 [3] [µM] | Compound |
| --- | --- | --- | --- |
| 41.1 | – | 248 | Oc1cc2c(cc1O)CCN=C2 |
| 70.6 | – | 203 | OCc1ccc(C2=NCCc3cc(O)c(O)cc32)o1 |
| 0.5 | – | 126 | O=C1NCCc2cc(O)c(O)cc21 |
| 90.8 | 0.0879 | 107 | Oc1cc2c(cc1O)[C@@H](Cc1ccccc1)NCC2 |
| 11.4 | – | 87.9 | Oc1cc2c(cc1O)CC[N+](Cc1ccco1)=C2 |
